Experimental data: ChEMBL document CHEMBL3739335, “Phosphonooxymethyl Prodrug of Triptolide: Synthesis, Physicochemical Characterization, and Efficacy in Human Colon Adenocarcinoma and Ovarian Cancer Xenografts” (J Med Chem, 2015)
Active and inactive are the calls of the source. No cut-off for these calls is given here.

Tests used:
A2780 = experiment: Antitumor activity against human A2780 cells xenografted in athymic nude mouse at 0.6 to 0.9 mg/kg, ip and po administered for 30 days; assay type: functional, organism-based
In short: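 Female athymic nude mice, 7–9 weeks, implanted s.c. on right or left flank with 2.5 × 10^6 A2780 cells (ECACC, mycoplasma/rodent-pathogen tested) in 50% Matrigel/50% RPMI 1640; randomized at mean tumor 188 mm3, 10/group. Dosed daily for 30 days IP or by oral gavage in USP saline, 0.2 mL. Tumor volume by caliper (L × W2/2), tumor weight at necropsy, survival, body weight.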

Mus musculus [1] = experiment: Toxicity in athymic nude mouse xenografted with human HT-29 cells assessed as mortality at 0.9 mg/kg, ip administered for 2 weeks; assay type: organism-based; conditions: in vivo, 336 h
[2] = Chemical stability of the compound in buffer assessed as compound remaining at pH 9 after 8 hrs by HPLC analysis; assay type: physicochemical; conditions: read-out: Stability
alkaline phosphatase = molecular target: T1, alkaline phosphatase (Bos taurus, UniProt P09487); experiment: Half life of the compound in glycine buffer assessed as bovine intestinal mucosal alkaline phosphatase-mediated compound degradation at pH 9.8; assay type: ADME; conditions: cattle
T1 sequence (P09487 whole entry): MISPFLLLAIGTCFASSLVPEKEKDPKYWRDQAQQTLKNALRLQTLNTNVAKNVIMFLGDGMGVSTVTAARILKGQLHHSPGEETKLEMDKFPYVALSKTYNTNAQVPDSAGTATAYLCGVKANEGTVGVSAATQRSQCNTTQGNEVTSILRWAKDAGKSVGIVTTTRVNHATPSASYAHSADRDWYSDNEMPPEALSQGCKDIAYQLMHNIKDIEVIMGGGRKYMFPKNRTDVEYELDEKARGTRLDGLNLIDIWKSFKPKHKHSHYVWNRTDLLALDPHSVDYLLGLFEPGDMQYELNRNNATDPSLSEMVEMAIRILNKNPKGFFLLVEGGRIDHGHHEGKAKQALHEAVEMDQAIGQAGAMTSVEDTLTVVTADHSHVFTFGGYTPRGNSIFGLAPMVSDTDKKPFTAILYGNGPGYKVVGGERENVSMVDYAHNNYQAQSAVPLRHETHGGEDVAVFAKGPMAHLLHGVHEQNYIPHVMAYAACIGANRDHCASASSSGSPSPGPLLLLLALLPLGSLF
In short: (§1)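 Conversion in glycine buffer pH 9.8 with alkaline phosphatase from bovine intestinal mucosa; loss of compound and formation of triptolide followed, first-order fit for half-life. Control run in same buffer without enzyme for 1 h.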

[3] = Chemical stability of the compound in buffer assessed as compound remaining at pH 9 after 4 hrs by HPLC analysis; assay type: physicochemical; conditions: read-out: Stability
[4] = Chemical stability of the compound in buffer assessed as compound remaining at pH 2 after 8 hrs by HPLC analysis; assay type: physicochemical; conditions: read-out: Stability
Mus musculus [5] = experiment: Toxicity in athymic nude mouse xenografted with human HT-29 cells assessed as weight gain at 0.9 mg/kg, ip administered 14 days measured post last dose; assay type: organism-based; conditions: in vivo, 336 h
In short: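 Female athymic nude mice, 7–9 weeks old, received 1.74 × 10^6 HT-29 cells subcutaneously in the right flank in 50% Matrigel/McCoy's 5A. Randomized at 110 mm3, 10 per group. Intraperitoneal dosing in USP saline (0.2 mL) over a 28-day period on the stated schedule. Body weights were taken twice weekly; clinical signs and survival were recorded.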

[6] = Aqueous solubility of the compound in Tris buffer at pH 7.4 at room temperature by HPLC analysis; assay type: physicochemical
In short: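 About 5 mg solid was added to Tris buffer pH 7.4 in triplicate to saturation, then sonicated and vortexed. Samples were shaken at 25 °C for 24 h. Excess solid was removed by centrifugation and filtration, and the diluted filtrate was quantified by reverse-phase C18 HPLC with photodiode array detection, using an acetonitrile/10 mM sodium phosphate pH 7 gradient.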

[7] = Chemical stability of the compound in buffer assessed as compound remaining at pH 6 after 8 hrs by HPLC analysis; assay type: physicochemical; conditions: read-out: Stability
HT-29 = experiment: Antitumor activity against human HT-29 cells xenografted in athymic nude mouse at 0.3 to 0.9 mg/kg, ip qd administered for 28 days; assay type: functional, organism-based
In short: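 Female athymic nude mice, 7–9 weeks, implanted s.c. on right flank with 1.74 × 10^6 HT-29 cells (ATCC, mycoplasma/rodent-pathogen tested) in 50% Matrigel/50% McCoy's 5A; randomized at mean tumor 110 mm3, 10/group. IP dosing in USP saline, 0.2 mL, over a 28-day treatment period. Tumor volume by caliper (L × W2/2) at least twice weekly, tumor weight at necropsy, survival, body weight.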

[8] = Second dissociation constant, pKa2 of the compound by 31P NMR analysis
In short: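 pKa2 derived from the pH dependence of the observed 31P NMR chemical shift across solutions of varying pH, by sigmoidal fit (titration-type curve); at 25 °C.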

Mus musculus [9] = experiment: Toxicity in athymic nude mouse xenografted with human A2780 cells assessed as dehydration at 1.2 mg/kg, po administered for 30 days; assay type: organism-based; conditions: in vivo, 720 h
In short: (§2)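 Female athymic nude mice, 7–9 weeks old, received 2.5 × 10^6 A2780 cells subcutaneously in the flank in 50% Matrigel/RPMI 1640. Mice were randomized at a mean tumor volume of 188 mm3, 10 per group. Daily oral gavage in USP saline (0.2 mL) for 30 days, dosed on group-mean body weight. Clinical signs, survival and body weights were recorded.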

[10] = Chemical stability of the compound in buffer assessed as pseudo-first-order rate constant at 50 degC at pH 7.4 by Arrhenius plot analysis; assay type: physicochemical
[11] = molecular target: T2, Alkaline phosphatase, tissue-nonspecific isozyme (Bos taurus, UniProt P09487); experiment: Prodrug conversion in glycine buffer assessed as bovine intestinal mucosal alkaline phosphatase-mediated triptolide and formaldehyde formation at pH 9.8; assay type: ADME; conditions: cattle, isolated protein
T2 sequence (P09487 whole entry): T1 sequence (P09487 whole entry)

[12] = Chemical stability of the compound in buffer assessed as compound remaining at pH 7.4 after 24 hrs by HPLC analysis; assay type: physicochemical; conditions: read-out: Stability
Mus musculus [13] = experiment: Toxicity in athymic nude mouse xenografted with human A2780 cells assessed as morbidity at 0.6 to 0.9 mg/kg, po administered for 30 days; assay type: organism-based; conditions: in vivo, 720 h; in short: as §2
[14] = Half life of the compound in buffer at 4 degC at pH 7.4; assay type: physicochemical
In short: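 Pseudo-first-order kobsd at each temperature was fitted to an Arrhenius plot, which was extrapolated to 25 and 4 °C. t1/2 and t90 (time for 10% loss) were calculated from the extrapolated kobsd.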

[15] = Stability of the compound in glycine buffer at pH 9.8 after 1 hr in absence of bovine intestinal mucosal alkaline phosphatase; assay type: physicochemical; conditions: pH 9.8, 1 h; in short: as §1
[16] = Chemical stability of the compound in buffer assessed as compound remaining at pH 9 after 2 hrs by HPLC analysis; assay type: physicochemical; conditions: read-out: Stability
[17] = Chemical stability of the compound in buffer assessed as compound remaining at pH 4 after 1 hr by HPLC analysis; assay type: physicochemical; conditions: read-out: Stability
[18] = Chemical stability of the compound in buffer assessed as compound remaining at pH 4 after 8 hrs by HPLC analysis; assay type: physicochemical; conditions: read-out: Stability
[19] = Chemical stability of the compound in buffer assessed as compound remaining at pH 9 after 24 hrs by HPLC analysis; assay type: physicochemical; conditions: read-out: Stability
[20] = Chemical stability of the compound in buffer assessed as compound remaining at pH 6 after 2 hrs by HPLC analysis; assay type: physicochemical; conditions: read-out: Stability

## CC(C)[C@]12O[C@H]1[C@@H]1O[C@]13[C@]1(O[C@H]1C[C@H]1C4=C(CC[C@@]13C)C(=O)OC4)[C@@H]2OCOP(=O)([O-])[O-].[Na+].[Na+] [MINNELIDE]
A2780
  Activity: Active
Mus musculus [1]
  Activity: Toxic
[2]
  remaining at 8 h: 100%
Alkaline phosphatase
  half-life: 2 min
[3]
  remaining at 4 h: 100%
[4]
  remaining at 8 h: 94%
Mus musculus [5]
  Activity: Toxic
[6]
  solubility: 61 mg/mL
[7]
  remaining at 8 h: 100%
HT-29
  Activity: Active
[8]
  pKa: 6.61
Mus musculus [9]
  Activity: Toxic
[10]
  K: 0.001052 h⁻¹
[11]
  Drug metabolism: metabolite_detected
[12]
  remaining at 24 h: 100%
Mus musculus [13]
  Activity: Toxic
[14]
  t1/2: 12.2 yr
[15]
  Stability: Stable
[16]
  remaining at 2 h: 100%
[17]
  remaining at 1 h: 100%
[18]
  remaining at 8 h: 99%
[19]
  remaining at 24 h: 100%
[20]
  remaining at 2 h: 100%
